In ChEMBL document CHEMBL4177684, “Design, synthesis, and biological evaluation of hydantoin bridged analogues of combretastatin A-4 as potential anticancer agents” (Bioorg Med Chem, 2017):

Assays:
[1] = Cytotoxicity against HOSEC at 10 uM by MTT assay relative to control; settings: human
[2] = Cytotoxicity against HOSEC at 50 uM by MTT assay relative to control; settings: human
A2780 = test: Antiproliferative activity against human A2780 cells by MTT assay; type: functional, cell-based
How it was run: (§1)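 Growth inhibition rate calculated per compound. IC₅₀ derived by curve fitting.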

HeLa = test: Antiproliferative activity against human HeLa cells by MTT assay; type: functional, cell-based; how it was run: as §1
MDA-MB-231 = test: Antiproliferative activity against human MDA-MB-231 cells by MTT assay; type: functional, cell-based; how it was run: as §1
HCT-116 = test: Antiproliferative activity against human HCT116 cells by MTT assay; type: functional, cell-based; how it was run: as §1
[3] = Inhibition of pig brain tubulin polymerization measured every 1 min for 20 mins by spectrophotometric analysis; design: species or system Sus scrofa

Row | Structure (SMILES) | IC50 (A2780) [nM] | IC50 (HeLa) [nM] | IC50 (MDA-MB-231) [nM] | IC50 (HCT-116) [nM] | Activity [1] [%] | Activity [2] [%] | IC50 [3] [µM]
1 | CC(=O)O[C@H]1C(=O)[C@@]2(C)[C@H]([C@H](OC(=O)c3ccccc3)[C@]3(O)C[C@H](OC(=O)[C@H](O)[C@@H](NC(=O)c4ccccc4)c4ccccc4)C(C)=C1C3(C)C)[C@]1(OC(C)=O)CO[C@@H]1C[C@@H]2O [PACLITAXEL] |  |  |  |  | 51 | 94 | 
2 | COc1cc(C2C(=O)NC(=O)N2c2ccccc2)cc(OC)c1OC (stereo unspecified) | > 50000 | > 50000 |  |  |  |  | 
3 | COc1ccc(N2C(=O)NC(=O)C2c2cc(OC)c(OC)c(OC)c2)cc1 (stereo unspecified) | 2140 | 2820 |  |  |  |  | 
4 | COc1ccc(N2C(=O)NC(=O)C2c2cc(OC)c(OC)c(OC)c2)cc1OS(=O)(=O)F (stereo unspecified) | 4520 | 6760 |  |  |  |  | 
5 | COc1cc(C2C(=O)NC(=O)N2c2ccc3[nH]ccc3c2)cc(OC)c1OC (stereo unspecified) | 8410 | > 50000 |  |  |  |  | 
6 | COc1cc(C2C(=O)NC(=O)N2c2ccc3ncccc3c2)cc(OC)c1OC (stereo unspecified) | > 50000 | > 50000 |  |  |  |  | 
7 | COc1ccc(/C=C\c2cc(OC)c(OC)c(OC)c2)cc1O [COMBRETASTATIN A4] | 5 | 7 | 2 |  |  |  | 6.6
8 | COc1ccc(C2C(=O)NC(=O)N2c2cc(OC)c(OC)c(OC)c2)cc1 (stereo unspecified) | > 50000 | > 50000 |  |  |  |  | 

The next lines start with results.

Row | IC50 (A2780) [nM] | IC50 (HeLa) [nM] | IC50 (MDA-MB-231) [nM] | IC50 (HCT-116) [nM] | Structure (SMILES) | Activity [1] [%] | Activity [2] [%] | IC50 [3] [µM]
9 | > 50000 | > 50000 |  |  | COc1ccc(C2C(=O)NC(=O)N2c2cc(OC)c(OC)c(OC)c2)cc1O (stereo unspecified) |  |  | 
10 | 555 | 516 | 452 | 527 | COc1ccc(N2C(=O)N(C)C(=O)C2c2cc(OC)c(OC)c(OC)c2)cc1F (stereo unspecified) |  |  | 
11 | 353 | 429 | 301 | 386 | COc1ccc(N2C(=O)N(C)C(=O)C2c2cc(OC)c(OC)c(OC)c2)cc1O (stereo unspecified) |  |  | 
12 | 283 | 584 | 311 | 232 | COc1ccc(N2C(=O)NC(=O)C2c2cc(OC)c(OC)c(OC)c2)cc1N (stereo unspecified) |  |  | 
13 | 815 | 665 | 768 | 945 | COc1ccc(N2C(=O)NC(=O)C2c2cc(OC)c(OC)c(OC)c2)cc1O (stereo unspecified) |  |  | 
14 | 305 | 399 | 582 | 355 | COc1ccc(N2C(=O)N(C)C(=O)[C@@H]2c2cc(OC)c(OC)c(OC)c2)cc1N |  |  | 
15 | 679 | 631 | 1190 | 681 | COc1cc(C2C(=O)N(C)C(=O)N2c2ccc(C)c(N)c2)cc(OC)c1OC (stereo unspecified) |  |  | 
16 | 1910 | 3300 |  |  | CCN1C(=O)C(c2cc(OC)c(OC)c(OC)c2)N(c2ccc(OC)c(N)c2)C1=O (stereo unspecified) |  |  | 
